Most compounds without a hit are left out; they make up all but 2% or so of the library.
Xi reactivation – X-chromosome reactivation activator. AID 743238. activation, % at 7.58 µM. 360,000 compounds, 0.055% hits. XiGFP mouse fibroblasts, % GFP-positive cells imaging, 3 d; cells co-treated with 5-aza-dC sensitizer; scaled so ellipticine positive control = 100%;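 active means mean normalized replicate activation at least 10% and every replicate at or above 10%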;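 further: 0% = median of on-plate neutral control wells and 100% = ellipticine 6 µM median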
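material = 68-5-11 XiGFP fibroblast line | medium = DMEM plus 5-aza-dC sensitizer | schedule = 3 days compound exposure | benchmarks = positive control ellipticine, 6 µM final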
CaV13 FRET inh – Disruptors of the CACNA1D IQ motif to Ca2+-dependent inactivation inhibitor domain association, primary screening, Förster resonance energy transfer in intact living … | HEK cells, CFP/YFP FRET ICDI-IQ, plate reader, 10 min; percent FRET-ratio fall versus neutral wells | AID 743397 | inhibition, % at 12.3 µM | 340,000 compounds, 0.098% hits;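 active means mean replicate inhibition of at least 30% and at least 1% of replicates passing that level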;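 further: 0% = median of the neutral control wells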
DENV2 CPE – protects cells from dengue virus 2 cytopathic effect. AID 651640. DENV2-infected cells, cytopathic effect rescue, plate reader. CPE inhibition, % at 9.99 µM. 350,000 compounds, 1.7% hits; in the data active means CPE inhibition above about 20%, passing the limit was not always enough; tested in BHK-21 cells;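 further: 0% = median of neutral control wells and 100% = median of positive control wells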
FN deposition inh – fibronectin deposition inhibition; AH1F fibroblasts, Alexa488-fibronectin deposition fluorescence, overnight; 350,000 compounds, 0.086% hits; AID 743247; inhibition, % at 12.6 µM;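 active means mean inhibition across replicates of 30% or more, regardless of how many single replicates reach that level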;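 further: positive control wells lacked labelled fibronectin entirely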
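Material: AH1F fibroblast monolayer depositing Alexa488-labelled fibronectin into matrix | Input: 10000 AH1F cells/well | Medium: DMEM plus 2% serum, read in PBS | Reagent: Alexa488-fibronectin, 24 nM final in well | Compound dosing: One dose per compound, pinned | Schedule: 1 h adhesion, overnight exposure | Measured by: Fluorescence at 485 nm excitation, 525 nm emission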
CASP6 VEID inh – inhibitors of human caspase-6; P55212; purified caspase-6, Z-VEID-R110 cleavage fluorescence; inhibition, % at 12.5 µM; 350,000 compounds, 0.53% hits;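 active means mean inhibition across replicates at least about 35%, with every replicate also reaching that limit, limit read from the data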;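 further: 0% = median of neutral control wells and 100% = no fluorescence left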
Target sequence (P55212 24-179 limits assumed): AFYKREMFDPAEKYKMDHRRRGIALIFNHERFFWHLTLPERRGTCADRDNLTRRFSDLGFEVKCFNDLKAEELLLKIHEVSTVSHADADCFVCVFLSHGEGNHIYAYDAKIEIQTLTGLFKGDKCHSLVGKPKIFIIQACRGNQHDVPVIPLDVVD
Target sequence (P55212 194-293 limits assumed): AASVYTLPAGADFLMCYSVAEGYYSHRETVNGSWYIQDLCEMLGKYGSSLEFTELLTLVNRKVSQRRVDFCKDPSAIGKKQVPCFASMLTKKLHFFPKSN
The depositor's hits bear a star.

Screening Cc1ccc(C)c(/C=C(\C(=O)O)c2ccc(S(=O)(=O)N3CCCCC3)s2)c1 returned Xi reactivation 0.1, CaV13 FRET inh -1.9, DENV2 CPE 0.2, FN deposition inh -12.3 and CASP6 VEID inh 37.4*.
Screening C[C@H]1CCCCO[C@@H](CN(C)C(=O)CCCN(C)C)[C@@H](C)CN([C@@H](C)CO)C(=O)c2cc(NC(=O)Cc3ccccc3)ccc2O1 returned Xi reactivation 0.0, DENV2 CPE -1.8, FN deposition inh -4.7 and CASP6 VEID inh -0.5.
O=S(=O)(c1ccc(F)cc1)N1CC[C@H]2[C@H](CO)Nc3ccc(-c4ccccc4F)cc3[C@H]21 was read as Xi reactivation 0.5, DENV2 CPE 42.8*, FN deposition inh 29.8 and CASP6 VEID inh 1.7.
Screening CCCCN(C(=O)c1cc(-c2ccco2)nc2ccccc12)c1c(N)n(CCC)c(=O)[nH]c1=O returned Xi reactivation 0.1, CaV13 FRET inh -4.9, DENV2 CPE -0.9, FN deposition inh -5.2 and CASP6 VEID inh 28.1.
`C[C@@H]1CN([C@H](C)CO)C(=O)Cc2cc(NC(=O)Cc3cn(C)c4ccccc34)ccc2O[C@H]1CN(C)Cc1ccc(C(F)(F)F)cc1` gave Xi reactivation 0.3, DENV2 CPE 33.0*, FN deposition inh -7.4 and CASP6 VEID inh 1.8.
O=C1CN(S(=O)(=O)Cc2ccccc2)C[C@H]2[C@H](c3ccc(C#Cc4ccc(F)cc4)cc3)[C@@H](CO)N12 was read as Xi reactivation 0.3, DENV2 CPE 37.5* and CASP6 VEID inh -3.5.
For COc1ccc(C2(c3ccc(OC)cc3)NC(=O)N(CC(=O)Nc3ccc(N4CCOCC4)cc3)C2=O)cc1 the results were Xi reactivation -0.1, CaV13 FRET inh -6.0, DENV2 CPE -10.3, FN deposition inh -2.5 and CASP6 VEID inh 50.6*.
Screening O=C(COc1ccccc1)NCC(=O)N/N=C/c1ccc(Br)cc1 returned Xi reactivation 0.1, DENV2 CPE 70.0* and CASP6 VEID inh -1.9.
For CNC(=O)C[C@@H]1CC[C@H]2[C@H](COc3ccc(NC(=O)c4ccc(OC)cc4)cc3C(=O)N2C)O1 the results were Xi reactivation 0.2, DENV2 CPE 2.4, FN deposition inh -43.9 and CASP6 VEID inh -0.3.
C[C@@H]1CN([C@H](C)CO)C(=O)c2cc(C3=CCCCC3)cnc2O[C@@H]1CN(C)C(=O)Cc1cccnc1 was read as Xi reactivation -0.8, DENV2 CPE 56.0*, FN deposition inh 1.0 and CASP6 VEID inh 1.9.
`COCC(=O)Nc1ccc2c(c1)C(=O)N(C)C[C@@H](OC)[C@@H](C)CN(Cc1ccccc1OC)[C@H](C)CO2` gave Xi reactivation 0.0, DENV2 CPE -0.9, FN deposition inh -7.3 and CASP6 VEID inh -0.1.
For Cc1ccc(NC(=O)c2ccc([N+](=O)[O-])o2)cc1S(=O)(=O)N1CCOCC1 the results were Xi reactivation 0.0, CaV13 FRET inh -6.4, DENV2 CPE -1.9 and CASP6 VEID inh 40.5*.
`CCC(=O)Oc1ccc(C(CC)C(CC)c2ccc(OC(=O)CC)cc2)cc1` (stereo not drawn) gave Xi reactivation 0.0, CaV13 FRET inh -4.6, DENV2 CPE 42.5*, FN deposition inh 3.5 and CASP6 VEID inh 0.0.
COC(=O)C1=C(C)N(Cc2ccccc2C(F)(F)F)C(=NCc2ccc(OC)cc2)NC1c1ccccc1 (stereo not drawn) was read as Xi reactivation 0.1, CaV13 FRET inh -2.9, DENV2 CPE 41.8*, FN deposition inh 2.6 and CASP6 VEID inh -1.6.
Screening C[C@@H]1CN([C@H](C)CO)C(=O)c2cc(C3=CCCCC3)cnc2O[C@@H]1CN(C)C(=O)Nc1cccc(F)c1 returned Xi reactivation 0.0, DENV2 CPE 11.8, FN deposition inh -1.6 and CASP6 VEID inh -1.9.
`C[C@H](CO)N1C[C@H](C)[C@@H](CN(C)S(=O)(=O)c2cn(C)cn2)Oc2ccc(NC(=O)Nc3cccc4ccccc34)cc2C1=O` gave Xi reactivation 0.1, DENV2 CPE 2.3 and CASP6 VEID inh -2.2.
C=CCN1CCCc2c(-c3ccc(OCCO)cc3)noc2-c2cc(OC)c(OC)cc2CC1 was read as DENV2 CPE 15.0 and CASP6 VEID inh -1.9.
`C[C@H](CO)N1C[C@H](C)[C@H](CN(C)S(=O)(=O)c2ccccc2)Oc2c(NC(=O)Nc3ccc(C(F)(F)F)cc3)cccc2C1=O` gave Xi reactivation -1.0.
C[C@@H](NC(=O)[C@@H]1[C@@H](CO)[C@@H]2Cn3c(cccc3=O)[C@@H]2N1CC1CCCC1)c1ccccc1 was read as Xi reactivation -0.1, DENV2 CPE 156.1* and FN deposition inh -1.6.
CN1CCN(CC(C)(C)NS(=O)(=O)c2ccc(Cl)cc2)CC1 was read as CaV13 FRET inh -4.9 and FN deposition inh 8.7.
Screening CNC(=O)C[C@H]1CC[C@@H]2[C@H](COc3ccc(NC(=O)c4ccccc4OC)cc3C(=O)N2C)O1 returned Xi reactivation 0.2, DENV2 CPE -5.8, FN deposition inh -16.1 and CASP6 VEID inh -0.9.
For C[C@H]1CN([C@@H](C)CO)C(=O)Cc2cc(NC(=O)Nc3cccc4ccccc34)ccc2O[C@H]1CN(C)C the results were Xi reactivation 0.5, DENV2 CPE -2.1 and CASP6 VEID inh 0.0.
CN1C(=O)c2cc(NC(=O)c3cnccn3)ccc2OC[C@H]2O[C@@H](CC(=O)NCC3CC3)CC[C@H]21 was read as Xi reactivation 0.0 and FN deposition inh 1.9.
`O=C(NCC1CCCO1)c1ccc(S(=O)(=O)Nc2ccccc2F)cc1` (stereo not drawn) gave Xi reactivation 0.0, CaV13 FRET inh -5.7, DENV2 CPE 101.2*, FN deposition inh 0.9 and CASP6 VEID inh 0.5.
`C[C@H]1CN([C@@H](C)CO)C(=O)Cc2cc(NC(=O)Cc3cn(C)c4ccccc34)ccc2O[C@@H]1CN(C)C(=O)Nc1cccc2ccccc12` gave Xi reactivation -1.1, DENV2 CPE 21.3*, FN deposition inh 3.4 and CASP6 VEID inh 0.1.
`O=C(Cc1cccc(NC(=O)C2CCCN(C(=O)C3CCCCC3)C2)c1)Nc1ccc(C(=O)N2CCOCC2)cc1` (stereo not drawn) gave Xi reactivation 0.0, CaV13 FRET inh -9.3, DENV2 CPE 23.7*, FN deposition inh 8.1 and CASP6 VEID inh 14.0.
`COC(=O)CN1C(=O)[C@H]2[C@@H](/C=C/c3ccccc3)N3C(=O)CN(Cc4ccccc4)C(=O)[C@@]3(C)[C@H]2C1=O` gave Xi reactivation -0.1, CaV13 FRET inh -5.3, DENV2 CPE 50.1*, FN deposition inh -1.3 and CASP6 VEID inh -1.1.
`CCCNC(=O)[C@H]1[C@H](CO)[C@H]2Cn3c(ccc(-c4ccccc4)c3=O)[C@@H]1N2C(=O)CC` gave Xi reactivation 0.2, DENV2 CPE 3.0 and CASP6 VEID inh -0.7.

Screening results (PubChem)
